As usually defined, the pIC50 is the negative decadic logarithm of the IC50, by convention in mol/L. A higher pIC50 goes with a low IC50. By ED50 is commonly meant the midpoint of the dose-response relation.

pIC50: −log10 of the molar value.

The target in assay [1] is T1, Angiotensin-converting enzyme (Oryctolagus cuniculus, UniProt P12822).
T1 sequence (P12822 whole entry): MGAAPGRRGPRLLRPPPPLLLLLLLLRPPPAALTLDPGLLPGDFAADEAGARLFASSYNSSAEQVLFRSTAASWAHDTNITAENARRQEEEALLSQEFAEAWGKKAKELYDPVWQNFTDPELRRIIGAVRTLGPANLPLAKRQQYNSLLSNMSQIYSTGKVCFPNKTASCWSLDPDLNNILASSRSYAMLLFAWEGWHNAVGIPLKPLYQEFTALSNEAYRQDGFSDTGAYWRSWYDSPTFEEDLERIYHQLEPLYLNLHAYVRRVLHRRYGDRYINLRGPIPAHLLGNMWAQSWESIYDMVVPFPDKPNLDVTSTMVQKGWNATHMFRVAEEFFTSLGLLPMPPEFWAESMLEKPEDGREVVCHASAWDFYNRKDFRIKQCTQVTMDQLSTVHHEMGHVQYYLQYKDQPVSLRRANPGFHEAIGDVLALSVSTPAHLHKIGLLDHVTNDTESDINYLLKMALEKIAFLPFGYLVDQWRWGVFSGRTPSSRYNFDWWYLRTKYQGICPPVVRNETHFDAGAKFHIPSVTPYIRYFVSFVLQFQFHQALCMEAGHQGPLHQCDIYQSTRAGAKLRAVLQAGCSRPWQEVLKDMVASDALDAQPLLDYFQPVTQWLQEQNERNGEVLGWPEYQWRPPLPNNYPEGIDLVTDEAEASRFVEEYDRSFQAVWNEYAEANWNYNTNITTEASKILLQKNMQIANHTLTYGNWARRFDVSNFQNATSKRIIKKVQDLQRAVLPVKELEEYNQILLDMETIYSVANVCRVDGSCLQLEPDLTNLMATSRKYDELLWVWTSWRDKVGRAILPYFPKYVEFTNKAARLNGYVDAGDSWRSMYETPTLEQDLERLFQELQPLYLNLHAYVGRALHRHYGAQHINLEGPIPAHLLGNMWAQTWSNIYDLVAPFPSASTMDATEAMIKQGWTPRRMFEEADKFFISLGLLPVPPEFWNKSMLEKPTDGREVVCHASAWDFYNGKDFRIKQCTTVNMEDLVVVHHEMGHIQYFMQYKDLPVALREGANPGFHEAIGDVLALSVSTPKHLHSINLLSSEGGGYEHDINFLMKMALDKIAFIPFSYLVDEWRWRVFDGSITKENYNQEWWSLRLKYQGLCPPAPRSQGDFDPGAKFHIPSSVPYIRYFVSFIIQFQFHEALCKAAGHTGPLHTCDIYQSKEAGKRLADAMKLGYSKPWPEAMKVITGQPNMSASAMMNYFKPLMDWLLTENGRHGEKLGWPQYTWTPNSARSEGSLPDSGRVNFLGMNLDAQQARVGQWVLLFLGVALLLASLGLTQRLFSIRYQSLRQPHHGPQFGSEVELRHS
Nature of the assay: In vitro inhibition of Angiotensin I converting enzyme isolated from rabbit lung extract. In kind it is tissue-based. An outline of the steps: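 Rabbit lung acetone powder extract (1:20 dilution) as enzyme source; spectrophotometric hippuric acid formation from hippuryl-L-histidyl-L-leucine (5 mM final). Final concentrations: 100 mM phosphate buffer pH 8.3, 300 mM NaCl; varied inhibitor concentrations or vehicle. Incubated 30 min at 37 °C. Stopped with 1 N HCl, then ethyl acetate added.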

In the next assay the target is T2, Neprilysin (Rattus norvegicus, UniProt P07861).
T2 sequence (P07861 whole entry): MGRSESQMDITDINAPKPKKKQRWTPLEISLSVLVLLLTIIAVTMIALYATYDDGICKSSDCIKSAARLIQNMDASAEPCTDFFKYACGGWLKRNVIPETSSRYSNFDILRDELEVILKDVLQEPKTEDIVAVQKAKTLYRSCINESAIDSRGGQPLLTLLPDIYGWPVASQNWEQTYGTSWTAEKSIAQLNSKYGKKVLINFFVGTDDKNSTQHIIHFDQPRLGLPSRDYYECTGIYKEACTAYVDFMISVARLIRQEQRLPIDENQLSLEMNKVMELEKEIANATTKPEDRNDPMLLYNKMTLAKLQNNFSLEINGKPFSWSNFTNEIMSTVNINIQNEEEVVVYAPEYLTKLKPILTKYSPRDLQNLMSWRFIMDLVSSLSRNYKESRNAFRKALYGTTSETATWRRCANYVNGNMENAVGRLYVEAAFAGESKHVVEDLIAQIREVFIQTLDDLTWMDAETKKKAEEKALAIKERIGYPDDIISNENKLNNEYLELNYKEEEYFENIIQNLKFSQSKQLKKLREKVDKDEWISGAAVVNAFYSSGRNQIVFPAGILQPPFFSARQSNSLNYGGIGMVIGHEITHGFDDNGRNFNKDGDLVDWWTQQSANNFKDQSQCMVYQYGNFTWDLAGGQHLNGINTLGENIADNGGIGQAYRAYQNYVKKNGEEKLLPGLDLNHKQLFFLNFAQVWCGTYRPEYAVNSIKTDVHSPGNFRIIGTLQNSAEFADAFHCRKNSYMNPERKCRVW
As to the kind of experiment: In vitro inhibition of purified rat kidney Neutral endopeptidase. In a few lines:
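Rat kidney membrane enzyme solubilized (1% deoxycholate, papain/DTT, 37 °C 90 min), purified by gel filtration and phenyl sepharose. Enzyme in 0.05% Triton X-100 with 50 mM Tris-HCl pH 7.5, preincubated 10 min with inhibitor; 0.5 mM dansyl-Gly-Phe-Arg added. Incubated 37 °C, 30 min; stopped with HCl. Dansyl-Gly extracted into ethyl acetate; fluorescence ex 342/em 510 nm, zero-time corrected, versus no-inhibitor.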

The test system of another assay is Rattus norvegicus. As to the kind of experiment: Intravenous effective dose required to inhibit 50% of the AI pressor response in normotensive rats. In kind it is functional. In a few lines:
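Conscious male Sprague-Dawley rats (220-240 g), aortic and vena caval catheters, four per assay. Various doses given iv in 5% NaHCO3. AI (310 ng/kg iv) pressor responses taken before dosing and at 2-30 min intervals up to 6 h. Maximum-inhibition time point per dose used for the dose-response curve; ED50 interpolated.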

On to `C[C@H]1CCC[C@H](NC(=O)[C@@H](S)Cc2ccccc2)C(=O)N1CC(=O)O`, for which the pIC50 in assay [1] was 8.10; against Neprilysin, 7.31. Also, in the assay with Rattus norvegicus, it took a dose of 0.11 µmol/kg to reach the 50% effect level (ED50).
Take `C[C@@H](C(=O)O)N1CCCC[C@H](NC(=O)[C@@H](S)Cc2ccccc2)C1=O`: the pIC50 in assay [1] is 7.59; against Neprilysin it was 7.04. In the assay with Rattus norvegicus, this compound yielded a median effective dose (ED50) of 1.22 µmol/kg.
On to `O=C(O)CN1C(=O)[C@@H](NC(=O)[C@@H](S)Cc2ccccc2)CCC[C@@H]1CCO`, for which the pIC50 in assay [1] was 7.60; against Neprilysin, 7.51. The ED50 with Rattus norvegicus is 0.08 µmol/kg.
Take `O=C(O)CN1C(=O)[C@@H](NC(=O)[C@@H](S)Cc2ccccc2)CCC[C@@H]1CC1CC1`: the figures for the negative logarithm of the IC50 (pIC50) (in assay [1]; against Neprilysin) were 7.64 and 6.85, respectively.
Regarding `CCC[C@H]1CCC[C@H](NC(=O)[C@@H](S)Cc2ccccc2)C(=O)N1CC(=O)O`, the results for the pIC50 (in assay [1]; at Neprilysin) were 7.96 and 7.40, respectively. The compound also gave an ED50 in the assay with Rattus norvegicus of 0.06 µmol/kg.
With `O=C(O)CN1C(=O)[C@@H](NC(=O)[C@@H](S)Cc2ccccc2)CCC[C@@H]1C1CCCC1`, the pIC50 in assay [1] is 7.77; on Neprilysin, 5.78.
As for `C=CC[C@H]1CCC[C@H](NC(=O)[C@@H](S)Cc2ccccc2)C(=O)N1CC(=O)O`, the pIC50 was 8.15 in assay [1] and 7.19 on Neprilysin. The 50% effect level in the assay on Rattus norvegicus (ED50) was put at a dose of 0.04 µmol/kg.
Turning to `CCC[C@H]1CCC[C@H](NC(=O)[C@@H](S)Cc2ccccc2)C(=O)N1[C@@H](CC)C(=O)O`, the values for the pIC50 (in assay [1]; at Neprilysin) were 7.60 and 7.07, respectively.
`C[C@H](NC(=O)[C@@H](S)Cc1ccccc1)C(=O)N1CCC[C@H]1C(=O)O` yielded an ED50 in the assay on Rattus norvegicus of 0.06 µmol/kg.
Turning to `O=C(O)CN1CCCC[C@H](NC(=O)[C@@H](S)Cc2ccccc2)C1=O`, the figures for the pIC50 (in assay [1]; against Neprilysin) were 7.66 and 7.09, respectively. Moreover, the ED50 in the assay with Rattus norvegicus is 0.84 µmol/kg.
On the same counts, the results for `O=C(O)CN1C(=O)[C@@H](NC(=O)[C@@H](S)Cc2ccccc2)CCc2ccccc21` are 7.92, 8.22 and 0.02 µmol/kg.
As to `C[C@@H]1CCC[C@H](NC(=O)[C@@H](S)Cc2ccccc2)C(=O)N1CC(=O)O`, the figures for the pIC50 (in assay [1]; against Neprilysin) were 7.80 and 6.83, respectively.
For `CCC[C@@H]1CCC[C@H](NC(=O)[C@@H](S)Cc2ccccc2)C(=O)N1CC(=O)O`, the pIC50 in assay [1] was 7.85; against Neprilysin, 6.33.
For `CC(C)C[C@H]1CCC[C@H](NC(=O)[C@@H](S)Cc2ccccc2)C(=O)N1CC(=O)O`, in that order: 8.00 and 5.78.
On the same counts, the results for `CC(C)[C@@H](C(=O)O)N1CCCC[C@H](NC(=O)[C@@H](S)Cc2ccccc2)C1=O` are 6.04 and 6.00.
For `O=C(N[C@H]1CCCCN([C@@H](Cc2ccccc2)C(=O)O)C1=O)[C@@H](S)Cc1ccccc1`, in that order: 6.32 and 7.49.
For `O=C(N[C@H]1CCC[C@H]2CCC[C@@H](C(=O)O)N2C1=O)[C@@H](S)Cc1ccccc1`, the pIC50 in assay [1] is 7.96; against Neprilysin, 7.60. In addition, in the assay with Rattus norvegicus, the 50% effect level (ED50) was put at a dose of 0.12 µmol/kg.
On the same counts, the results for `O=C(N[C@H]1CCC[C@H]2CC[C@@H](C(=O)O)N2C1=O)[C@@H](S)Cc1ccccc1` are 8.30, 7.74 and 0.06 µmol/kg.
Consider `CCC[C@H]1CCC[C@H](NC(=O)[C@@H](S)Cc2ccccc2)C(=O)N1[C@@H](C)C(=O)O`, for which the negative-log IC50 (pIC50) is 8.30 in assay [1] and 7.77 against Neprilysin. Besides, the 50% effect level in the assay on Rattus norvegicus (ED50) was put at a dose of 0.12 µmol/kg.

Values taken from ChEMBL document CHEMBL1129797, “Dual metalloprotease inhibitors. 6. Incorporation of bicyclic and substituted monocyclic azepinones as dipeptide surrogates in angiotensin-converting enzyme/neutral endopeptidase inhibitors” (J Med Chem, 1996).
